# Measurements: ChEMBL document CHEMBL1148142, “New metabolites from sponge-derived fungi Curvularia lunata and Cladosporium herbarum” (J Nat Prod, 2002)
# Calls of active or inactive are those of the source. The calls are words filed in the database; no cut-off is given here.
# Key:
# Escherichia coli [1] = assay: Antibacterial activity against Escherichia coli HBI 101 at 5 ug/disk by agar plate diffusion assay; format: functional; conditions: read-out: IZ
# Summary of the method: (§1)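 Paper disks (5.5 mm) loaded with 5 or 10 μg of pure compound, laid on agar plates seeded with the test organism. Plates incubated 24 h at 37 °C, then inspected for inhibition zones.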
# Bacillus subtilis [2] = assay: Antibacterial activity against Bacillus subtilis 168 at 5 ug/disk by agar plate diffusion assay; format: functional; conditions: read-out: IZ; summary of the method: as §1
# Candida albicans [3] = assay: Antifungal activity against Candida albicans at 5 ug/disk by agar plate diffusion assay; format: functional, organism-based; summary of the method: as §1
# Escherichia coli [4] = assay: Antibacterial activity against Escherichia coli ATCC 25922 at 10 ug/disk by agar plate diffusion assay; format: functional; conditions: read-out: IZ; summary of the method: as §1
# Candida albicans [5] = assay: Antifungal activity against Candida albicans at 10 ug/disk by agar plate diffusion assay; format: functional, organism-based; summary of the method: as §1
# Escherichia coli [6] = assay: Antibacterial activity against Escherichia coli ATCC 25922 at 5 ug/disk by agar plate diffusion assay; format: functional; conditions: read-out: IZ; summary of the method: as §1
# Staphylococcus aureus [7] = assay: Antibacterial activity against Staphylococcus aureus ATCC 25923 at 10 ug/disk by agar plate diffusion assay; format: functional; conditions: read-out: IZ; summary of the method: as §1
# Bacillus subtilis [8] = assay: Antibacterial activity against Bacillus subtilis 168 at 10 ug/disk by agar plate diffusion assay; format: functional; conditions: read-out: IZ; summary of the method: as §1
# Staphylococcus aureus [9] = assay: Antibacterial activity against Staphylococcus aureus ATCC 25923 at 5 ug/disk by agar plate diffusion assay; format: functional; conditions: read-out: IZ; summary of the method: as §1
# Escherichia coli [10] = assay: Antibacterial activity against Escherichia coli HBI 101 at 10 ug/disk by agar plate diffusion assay; format: functional; conditions: read-out: IZ; summary of the method: as §1
# HL-60 = assay: Cytotoxicity against human HL60 cells; format: functional, cell-based
SMILES,zone of inhibition at 5 µg/disc (Escherichia coli [1]),zone of inhibition at 5 µg/disc (Bacillus subtilis [2]),Activity (Candida albicans [3]),zone of inhibition at 10 µg/disc (Escherichia coli [4]),Activity (Candida albicans [5]),zone of inhibition at 5 µg/disc (Escherichia coli [6]),zone of inhibition at 10 µg/disc (Staphylococcus aureus [7]),zone of inhibition at 10 µg/disc (Bacillus subtilis [8]),zone of inhibition at 5 µg/disc (Staphylococcus aureus [9]),zone of inhibition at 10 µg/disc (Escherichia coli [10]),Activity (HL-60)
COc1cc(O)c2c(c1)C(=O)c1cc(O)cc(O)c1C2=O [LUNATIN],8 mm,7.5 mm,inactive,11 mm,inactive,9 mm,10 mm,9 mm,8.5 mm,10.5 mm,
COc1cc(O)c2c(c1)C(=O)C13C(=C(O)C4[C@@H](O)C1C1[C@H](O)C3C(O)=C3C(=O)c5c(O)cc(OC)cc5C(=O)C341)C2=O (stereo partly specified) [CYTOSKYRIN A],8 mm,8 mm,inactive,11 mm,inactive,9 mm,10 mm,12 mm,8.5 mm,9 mm,
O=C(O)CC1OC(=O)c2c(O)cc(O)cc21 (stereo unspecified),,,,,,,,,,,Not toxic
